In ChEMBL document CHEMBL4196021, “Targeting G-quadruplex DNA structures in the telomere and oncogene promoter regions by benzimidazole‒carbazole ligands” (Eur J Med Chem, 2018):
The source made the active and inactive calls. The rule behind the calls is not given here.

Key:
Quadruplex DNA [1] = assay: Binding affinity to human c-Kit1 G-quadruplex DNA at 0.6 uM after 5 mins in presence of KCl by fluorescence spectroscopic method; assay type: nucleic-acid assay
Procedure, shortened: (§1)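 Fluorescence titration at 25 °C with 0.6 µM ligand in 10 mM Tris-HCl pH 7.4, 100 mM KCl, 0.1 mM EDTA. Preformed G4 DNA was added stepwise, with 5 min incubation before each spectrum. Excitation 330 nm; emission 350–550 nm, slit 5 nm.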

Quadruplex DNA [2] = assay: Binding affinity to human c-Myc G-quadruplex DNA at 0.6 uM after 5 mins in presence of KCl by fluorescence spectroscopic method; assay type: nucleic-acid assay; procedure, shortened: as §1
Quadruplex DNA [3] = assay: Induction of conformational changes in human telomeric G-quadruplex DNA assessed as inversion from potassium ion stabilized hybrid type mixed parallel/antiparallel G-quadruplex to stable telomere parallel-stranded G-quadruplex after 5 mins in presence of KCl by CD spectroscopic method; assay type: nucleic-acid assay
Procedure, shortened: (§2)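 CD spectra of 5 µM G4 DNA in 10 mM Tris-HCl pH 7.4, 100 mM KCl, 0.1 mM EDTA, with or without ligand. Mixtures were heated 95 °C for 5 min and slowly cooled to room temperature. Recorded 200–400 nm at 25 °C, 100 nm/min, 2 s response, 1 cm cell; average of three scans.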

Quadruplex DNA [4] = assay: Induction of conformational changes in human Bcl2 G-quadruplex DNA assessed as inversion from potassium ion stabilized hybrid type mixed parallel/antiparallel G-quadruplex to stable telomere parallel-stranded G-quadruplex after 5 mins in presence of KCl by CD spectroscopic method; assay type: nucleic-acid assay; procedure, shortened: as §2
Quadruplex DNA [5] = assay: Binding affinity to human c-Myc G-quadruplex DNA assessed as stabilization of parallel stranded topology after 5 mins in presence of KCl by CD spectroscopic method; assay type: nucleic-acid assay; procedure, shortened: as §2
Quadruplex DNA [6] = assay: Binding affinity to human c-Kit1 G-quadruplex DNA assessed as stabilization of parallel stranded topology after 5 mins in presence of KCl by CD spectroscopic method; assay type: nucleic-acid assay; procedure, shortened: as §2
Quadruplex DNA [7] = assay: Binding affinity to human VEGF G-quadruplex DNA assessed as stabilization of parallel stranded topology after 5 mins in presence of KCl by CD spectroscopic method; assay type: nucleic-acid assay; procedure, shortened: as §2
Quadruplex DNA [8] = assay: Displacement of thiazole orange from human telomeric G-quadruplex DNA after 5 mins in presence of KCl by fluorescence assay; assay type: nucleic-acid assay
Procedure, shortened: (§3)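 Thiazole orange displacement from a G4 DNA–TO complex (1 µM TO + 0.5 µM G4 DNA) in 10 mM Tris-HCl pH 7.4, 100 mM KCl, 0.1 mM EDTA. Ligand was added in increasing steps, with 5 min incubation each. Fluorescence read at ex 501/em 531 nm; % displacement = 100 − (Ft/F0 × 100). DC50 is the ligand concentration giving 50% displacement, read from plots; average of two independent experiments.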

Quadruplex DNA [9] = assay: Displacement of thiazole orange from human Bcl2 G-quadruplex DNA after 5 mins in presence of KCl by fluorescence assay; assay type: nucleic-acid assay; procedure, shortened: as §3
Quadruplex DNA [10] = assay: Displacement of thiazole orange from human c-Kit1 G-quadruplex DNA after 5 mins in presence of KCl by fluorescence assay; assay type: nucleic-acid assay; procedure, shortened: as §3
Quadruplex DNA [11] = assay: Displacement of thiazole orange from human c-Kit2 G-quadruplex DNA after 5 mins in presence of KCl by fluorescence assay; assay type: nucleic-acid assay; procedure, shortened: as §3
Calf thymus DNA = assay: Displacement of thiazole orange from calf thymus duplex DNA after 5 mins in presence of KCl by fluorescence assay; assay type: nucleic-acid assay, Bos taurus
Quadruplex DNA [12] = assay: Binding affinity to human c-Myc G-quadruplex DNA assessed as change in melting temperature in presence of KCl by CD spectroscopic method; assay type: nucleic-acid assay
Procedure, shortened: (§4)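 CD melting of 5 µM G4 DNA in 10 mM Tris-HCl pH 7.4, 25 mM KCl, 0.1 mM EDTA. Ligand was present during folding (heating, slow cooling). Spectra 200–400 nm over 20–96 °C in 2 °C steps, buffer blank subtracted. Tm was taken from normalized ellipticity at the positive maximum (262 nm for promoter G4s). ΔTm = ligand-bound minus DNA alone; average of two independent experiments.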

Quadruplex DNA [13] = assay: Binding affinity to human Bcl2 G-quadruplex DNA assessed as change in melting temperature in presence of KCl by CD spectroscopic method; assay type: nucleic-acid assay; procedure, shortened: as §4
Quadruplex DNA [14] = assay: Binding affinity to human c-Kit2 G-quadruplex DNA assessed as change in melting temperature in presence of KCl by CD spectroscopic method; assay type: nucleic-acid assay; procedure, shortened: as §4
Quadruplex DNA [15] = assay: Binding affinity to human 77-mer c-Myc G-quadruplex DNA assessed as inhibition of Taq DNA polymerase-mediated DNA synthesis by measuring generation of premature chain termination products using 32P-labeled primer after 30 mins by polymerase stop assay; assay type: nucleic-acid assay
Procedure, shortened: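 Template of 10 nM single-stranded 77-mer c-MYC with the G-quadruplex-forming sequence, annealed to 32P-labeled plus cold primer (15 nM) in Tris-HCl pH 7.4 with 5 mM KCl. Annealing was 95 °C for 5 min then slow cooling, with ligand added before annealing. Extension with Taq polymerase (5 mM MgCl2, 0.5 mM DTT, 0.2 mM dNTPs) ran 30 min at 48 or 40 °C. Products were resolved on 15% urea denaturing PAGE and read by phosphorimaging.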

[16] = molecular target: Telomerase reverse transcriptase (Homo sapiens, UniProt O14746); assay: Inhibition of telomerase (unknown origin) by TRAP-LIG assay
Sequence of Telomerase reverse transcriptase (O14746 whole entry): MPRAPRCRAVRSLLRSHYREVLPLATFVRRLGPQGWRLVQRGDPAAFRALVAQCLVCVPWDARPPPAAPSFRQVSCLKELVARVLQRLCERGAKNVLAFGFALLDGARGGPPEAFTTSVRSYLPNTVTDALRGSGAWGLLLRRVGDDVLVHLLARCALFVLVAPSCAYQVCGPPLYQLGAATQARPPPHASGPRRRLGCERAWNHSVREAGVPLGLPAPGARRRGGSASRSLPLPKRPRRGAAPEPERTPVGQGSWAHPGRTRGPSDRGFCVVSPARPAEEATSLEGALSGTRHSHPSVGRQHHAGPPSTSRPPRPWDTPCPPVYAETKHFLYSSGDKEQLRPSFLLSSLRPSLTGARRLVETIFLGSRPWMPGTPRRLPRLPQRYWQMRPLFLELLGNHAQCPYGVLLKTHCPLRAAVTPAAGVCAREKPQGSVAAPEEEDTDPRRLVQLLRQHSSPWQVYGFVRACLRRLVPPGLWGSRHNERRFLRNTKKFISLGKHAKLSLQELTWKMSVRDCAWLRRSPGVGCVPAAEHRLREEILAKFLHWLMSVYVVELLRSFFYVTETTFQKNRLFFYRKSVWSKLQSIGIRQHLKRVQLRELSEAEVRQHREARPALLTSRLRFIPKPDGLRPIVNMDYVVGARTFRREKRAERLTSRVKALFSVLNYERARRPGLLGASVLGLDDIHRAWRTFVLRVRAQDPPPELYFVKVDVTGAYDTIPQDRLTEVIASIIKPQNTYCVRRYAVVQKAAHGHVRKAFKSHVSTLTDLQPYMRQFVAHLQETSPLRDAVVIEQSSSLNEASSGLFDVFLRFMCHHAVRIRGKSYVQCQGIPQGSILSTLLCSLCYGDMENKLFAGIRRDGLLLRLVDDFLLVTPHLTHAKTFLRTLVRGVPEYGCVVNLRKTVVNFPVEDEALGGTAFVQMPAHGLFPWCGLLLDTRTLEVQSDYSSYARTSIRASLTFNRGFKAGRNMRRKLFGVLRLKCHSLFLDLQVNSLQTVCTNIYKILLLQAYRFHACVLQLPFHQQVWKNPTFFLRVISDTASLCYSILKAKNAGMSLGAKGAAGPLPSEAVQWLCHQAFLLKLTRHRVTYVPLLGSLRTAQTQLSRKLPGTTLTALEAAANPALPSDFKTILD
Procedure, shortened: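 Telomerase activity measured by modified TRAP-LIG assay across ligand concentrations of 0.01 to 2 µM (11 levels). Positive and negative controls included. Inhibition was judged from the intensity and number of telomeric ladder bands.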

Quadruplex DNA [17] = assay: Stabilization of c-Myc G-quadruplex DNA in human HeLa cells assessed as decrease in c-Myc mRNA level at 10 uM after 24 hrs by RT-PCR method relative to control; assay type: cell-based; parameters: scale not given: the % may be the effect or the level left
Procedure, shortened: (§5)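 HeLa cells exposed to increasing ligand concentrations (5 and 10 µM named) for 24 h, with DMSO-treated cells as control. Total RNA was extracted with TRI reagent and DNase I-treated. c-MYC and VEGF transcripts were quantified by qRT-PCR, normalized to GAPDH, and expressed as relative fold change.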

Quadruplex DNA [18] = assay: Stabilization of VEGF G-quadruplex DNA in human HeLa cells assessed as decrease in VEGF mRNA level after 24 hrs by RT-PCR method; assay type: cell-based; procedure, shortened: as §5
Quadruplex DNA [19] = assay: Stabilization of VEGF G-quadruplex DNA in human HeLa cells assessed as decrease in VEGF mRNA level at 10 uM after 24 hrs by RT-PCR method relative to control; assay type: cell-based; parameters: scale not given: the % may be the effect or the level left; procedure, shortened: as §5
HeLa [20] = assay: Effect on GADPH mRNA level in human HeLa cells assessed as decrease in VEGF mRNA level at 2.5 to 10 uM after 24 hrs by RT-PCR method; assay type: cell-based
MCF7 = assay: Cytotoxicity against human MCF7 cells assessed as reduction in cell viability after 72 hrs by MTT assay; assay type: functional, cell-based
Procedure, shortened: (§6)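 HeLa and MCF7 cells in log phase were seeded for 24 h, then exposed to a range of ligand concentrations for 72 h. MTT (5 mg/ml stock) was added for 4 h, formazan dissolved in DMSO, and absorbance read at 570 nm. Three independent experiments in triplicate, mean ± SD.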

HeLa [21] = assay: Cytotoxicity against human HeLa cells assessed as reduction in cell viability after 72 hrs by MTT assay; assay type: functional, cell-based; procedure, shortened: as §6

Activity (Quadruplex DNA [1]): Active
Activity (Quadruplex DNA [2]): Active
Activity (Quadruplex DNA [3]): Active
Activity (Quadruplex DNA [4]): Active
Activity (Quadruplex DNA [5]): Active
Activity (Quadruplex DNA [6]): Active
Activity (Quadruplex DNA [7]): Active
DC50 (Quadruplex DNA [8]): 1130 nM
DC50 (Quadruplex DNA [9]): 1390 nM
DC50 (Quadruplex DNA [10]): 860 nM
DC50 (Quadruplex DNA [11]): 650 nM
DC50 (Calf thymus DNA): 6940 nM
ΔTm (Quadruplex DNA [12]): 7.35 °C
ΔTm (Quadruplex DNA [13]): 9.54 °C
ΔTm (Quadruplex DNA [14]): 23.3 °C
Activity (Quadruplex DNA [15]): Dose-dependent effect
IC50 [16]: 300 nM
inhibition [16]: Dose-dependent effect
SMILES: CN(C)CCCCn1c2ccc(-c3nc4ccc(N5CCN(CCO)CC5)cc4[nH]3)cc2c2cc(-c3nc4ccc(N5CCN(CCO)CC5)cc4[nH]3)ccc21
Activity (Quadruplex DNA [17]): 71%
Activity (Quadruplex DNA [18]): Dose-dependent effect
Activity (Quadruplex DNA [19]): 68%
Activity (HeLa [20]): Non-Toxic
Activity (MCF7): Dose-dependent effect
IC50 (MCF7; MCF7, 72 h): 11400 nM
Activity (HeLa [21]): Dose-dependent effect
IC50 (HeLa [21]): 8290 nM
